Experiments:
K562 = experiment: Growth inhibition of human K562 cells expressing p210Bcr/Abl after 96 hrs by trypan blue exclusion assay; type: functional, cell-based; details: K562, 96 h
How it was run: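 K562 cells were kept in RPMI with 10% FBS and penicillin–streptomycin at 37 °C under 5% CO2. Cells were seeded at 1 × 10^5 cells/mL with a range of compound concentrations, using DMSO as the negative control. After 96 h, viability was counted by Trypan blue exclusion and expressed as percent of DMSO control to derive GI50.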

Bcr/Abl fusion protein = Bcr/Abl fusion protein (Homo sapiens, UniProt P00519); experiment: Inhibition of BCR/ABL p210 autophosphorylation in human K562 cells after 2 hrs by Western blot analysis; type: cell-based
Chain of Bcr/Abl fusion protein (P00519 whole entry, the tested form may be a part): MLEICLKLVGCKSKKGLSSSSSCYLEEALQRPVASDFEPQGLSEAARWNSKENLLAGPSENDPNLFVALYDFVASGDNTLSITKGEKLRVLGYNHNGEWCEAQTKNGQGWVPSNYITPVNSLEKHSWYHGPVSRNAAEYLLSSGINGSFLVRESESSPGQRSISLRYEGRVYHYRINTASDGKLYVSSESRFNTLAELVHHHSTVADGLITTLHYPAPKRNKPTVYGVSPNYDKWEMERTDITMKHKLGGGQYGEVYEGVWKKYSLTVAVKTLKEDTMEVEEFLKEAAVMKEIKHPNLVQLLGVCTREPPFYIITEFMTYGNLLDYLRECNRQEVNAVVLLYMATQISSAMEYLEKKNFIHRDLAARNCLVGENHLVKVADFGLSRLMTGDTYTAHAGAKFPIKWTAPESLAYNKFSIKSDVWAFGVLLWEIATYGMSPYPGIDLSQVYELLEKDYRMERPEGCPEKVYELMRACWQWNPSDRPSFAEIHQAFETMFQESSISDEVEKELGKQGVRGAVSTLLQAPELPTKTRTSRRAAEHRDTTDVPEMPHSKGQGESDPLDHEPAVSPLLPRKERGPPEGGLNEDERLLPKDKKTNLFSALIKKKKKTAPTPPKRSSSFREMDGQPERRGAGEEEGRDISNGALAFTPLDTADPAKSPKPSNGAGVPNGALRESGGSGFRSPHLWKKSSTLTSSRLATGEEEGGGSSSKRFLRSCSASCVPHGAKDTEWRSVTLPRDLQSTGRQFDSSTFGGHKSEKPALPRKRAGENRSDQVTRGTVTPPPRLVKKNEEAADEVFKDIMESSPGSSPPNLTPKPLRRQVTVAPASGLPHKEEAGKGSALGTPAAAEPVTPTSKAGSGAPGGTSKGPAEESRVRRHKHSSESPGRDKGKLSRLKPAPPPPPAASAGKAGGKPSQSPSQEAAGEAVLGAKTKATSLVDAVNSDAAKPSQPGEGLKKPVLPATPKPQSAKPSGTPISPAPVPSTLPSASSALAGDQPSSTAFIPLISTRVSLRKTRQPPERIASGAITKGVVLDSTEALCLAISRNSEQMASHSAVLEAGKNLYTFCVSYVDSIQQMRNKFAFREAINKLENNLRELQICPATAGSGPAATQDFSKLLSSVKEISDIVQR
Chain of Bcr/Abl fusion protein (P11274 whole entry, further chain, the tested form may be a part): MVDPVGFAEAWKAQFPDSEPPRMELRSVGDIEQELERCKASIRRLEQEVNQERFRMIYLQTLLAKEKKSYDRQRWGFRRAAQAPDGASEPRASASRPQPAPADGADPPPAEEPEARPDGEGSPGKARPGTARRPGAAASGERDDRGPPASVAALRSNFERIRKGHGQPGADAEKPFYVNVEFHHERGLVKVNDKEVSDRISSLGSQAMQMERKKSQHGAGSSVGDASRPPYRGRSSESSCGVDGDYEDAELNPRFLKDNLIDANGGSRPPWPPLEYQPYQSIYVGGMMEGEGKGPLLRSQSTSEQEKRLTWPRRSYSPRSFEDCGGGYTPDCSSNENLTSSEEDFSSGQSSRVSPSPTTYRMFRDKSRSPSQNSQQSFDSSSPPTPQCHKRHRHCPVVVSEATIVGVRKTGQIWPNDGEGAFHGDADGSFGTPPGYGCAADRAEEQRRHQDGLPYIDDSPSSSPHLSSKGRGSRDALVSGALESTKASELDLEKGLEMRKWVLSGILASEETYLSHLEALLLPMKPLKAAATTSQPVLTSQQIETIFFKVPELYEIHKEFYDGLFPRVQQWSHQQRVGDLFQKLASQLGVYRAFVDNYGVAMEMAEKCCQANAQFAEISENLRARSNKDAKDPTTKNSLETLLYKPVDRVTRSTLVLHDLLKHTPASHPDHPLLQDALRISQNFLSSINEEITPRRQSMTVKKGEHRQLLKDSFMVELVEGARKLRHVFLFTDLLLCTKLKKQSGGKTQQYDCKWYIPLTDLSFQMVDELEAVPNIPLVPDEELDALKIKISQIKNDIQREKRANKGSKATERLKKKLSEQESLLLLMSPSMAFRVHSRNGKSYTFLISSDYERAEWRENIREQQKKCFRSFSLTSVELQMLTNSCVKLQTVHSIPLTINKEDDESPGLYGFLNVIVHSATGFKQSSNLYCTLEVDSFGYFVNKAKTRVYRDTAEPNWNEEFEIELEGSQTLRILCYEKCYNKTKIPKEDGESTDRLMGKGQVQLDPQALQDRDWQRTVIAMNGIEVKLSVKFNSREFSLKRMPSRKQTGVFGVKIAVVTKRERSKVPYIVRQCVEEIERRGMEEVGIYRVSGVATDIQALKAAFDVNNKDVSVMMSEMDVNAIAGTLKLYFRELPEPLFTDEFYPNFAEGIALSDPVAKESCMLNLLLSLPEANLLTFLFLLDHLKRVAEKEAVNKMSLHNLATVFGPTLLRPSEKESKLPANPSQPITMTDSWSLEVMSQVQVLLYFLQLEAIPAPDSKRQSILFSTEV

[1] = Aqueous solubility of the compound; type: physicochemical; details: buffer
DU-145 = experiment: Growth inhibition of human DU145 cells after 96 hrs by trypan blue exclusion assay; type: functional; details: DU-145, 96 h

Row | Compound | IC50 (K562) [µM] | IC50 (Bcr/Abl fusion protein) [µM] | solubility [1] [µg/mL] | GI50 (K562) [µM] | GI50 (DU-145) [µM]
1 | O=C(O)c1ccc(C(=O)/C(=C\c2ccc(F)c([N+](=O)[O-])c2)SCc2ccccc2)cc1 | 0.3 | 2.5 | < 1000 | – | –
2 | O=C(O)c1ccc(C(=O)/C(=C\c2ccc(F)c([N+](=O)[O-])c2)Sc2ccc(Br)cc2)cc1 | 1.5 | 20 | < 1000 | – | –
3 | O=C(O)c1ccc(C(=O)/C(=C\c2ccc(Cl)c([N+](=O)[O-])c2)S(=O)(=O)Cc2ccc(Br)cc2)cc1 | 25 | > 20 | < 1000 | 25 | 25
4 | O=C(O)c1ccc(C(=O)/C(=C\c2ccc(F)c([N+](=O)[O-])c2)S(=O)(=O)Cc2ccc(Br)cc2)cc1 | 5 | > 20 | < 1000 | – | –
5 | O=C(O)c1ccc(C(=O)/C(=C\c2ccc(F)cc2[N+](=O)[O-])SCc2ccc(Br)cc2)cc1 | 20 | > 20 | < 1000 | – | –
6 | O=C(O)c1ccc(C(=O)/C(=C\c2ccc([N+](=O)[O-])c(F)c2)SCc2ccc(Br)cc2)cc1 | 5 | > 20 | < 1000 | – | –
7 | COc1ccc(/C=C(/Sc2ccccc2Cl)C(=O)c2ccc(Cl)cc2)c(OC)c1OC | – | – | – | 1 | 10
8 | O=C(/C(=C\c1cc(Cl)c(O)c(Cl)c1)SCc1ccc(Br)cc1)c1ccc(Br)cc1 | – | – | – | 10 | 10
9 | COc1cc(OC)c(/C=C(\C(=O)c2ccc(Br)cc2)S(=O)(=O)c2ccc(Br)cc2)c(OC)c1 | – | – | – | > 100 | > 100
10 | COc1ccc(/C=C(/Sc2ccc(C)cc2)C(=O)c2ccc(Cl)cc2)cc1O | – | – | – | 1 | 1
11 | COc1ccc(/C=C(\C(=O)c2ccc(Cl)cc2)S(=O)(=O)Cc2ccccc2Cl)cc1 | – | – | – | 25 | 50
12 | O=C(/C(=C\c1ccc(Br)c(O)c1)S(=O)(=O)c1ccc(Br)cc1)c1ccc(Br)cc1 | – | – | – | 50 | 50

Next, values leading:

Row | IC50 (K562) [µM] | IC50 (Bcr/Abl fusion protein) [µM] | solubility [1] [µg/mL] | GI50 (K562) [µM] | GI50 (DU-145) [µM] | Compound
13 | 75 | > 20 | < 1000 | – | – | O=C(O)c1ccc(C(=O)/C(=C\c2ccc(F)c([N+](=O)[O-])c2)[S+]([O-])Cc2ccc(Br)cc2)cc1 (centres undefined)
14 | 0.8 | 10 | < 1000 | < 1 | 1 | O=C(O)c1ccc(C(=O)/C(=C\c2ccc(Cl)c([N+](=O)[O-])c2)SCc2ccccc2F)cc1
15 | 0.3 | 2.5 | < 1000 | < 1 | 1 | Cc1ccc(CS/C(=C/c2ccc(F)c([N+](=O)[O-])c2)C(=O)c2ccc(C(=O)O)cc2)cc1
16 | 75 | > 20 | < 1000 | 50 | 50 | O=C(O)c1ccc(C(=O)/C(=C\c2ccc(O)c([N+](=O)[O-])c2)SCc2ccc(Br)cc2)cc1
17 | 0.6 | 2.5 | < 1000 | < 1 | 1 | O=C(O)c1ccc(C(=O)/C(=C\c2ccc(Cl)c([N+](=O)[O-])c2)SCc2ccc(Cl)cc2Cl)cc1
18 | 7.5 | > 20 | < 1000 | – | – | O=C(O)c1ccc(C(=O)/C(=C\c2ccc([N+](=O)[O-])cc2F)SCc2ccc(Br)cc2)cc1
19 | 7.5 | > 20 | < 1000 | – | – | O=C(O)c1ccc(C(=O)/C(=C\c2cc([N+](=O)[O-])ccc2F)SCc2ccc(Br)cc2)cc1
20 | – | – | – | 1 | 10 | O=C(/C(=C\c1ccc(O)cc1)SCc1ccc(Cl)cc1)c1ccc(Cl)cc1
21 | – | – | – | 1 | 10 | O=C(O)c1ccc(C(=O)/C(=C\c2ccc([N+](=O)[O-])c(O)c2)SCc2ccc(Br)cc2)cc1
22 | – | – | – | 1 | 1 | CCOc1ccc(/C=C(\C(=O)c2ccc(Br)cc2)S(=O)(=O)c2ccc(Br)cc2)cc1OC
23 | – | – | – | 1 | 1 | O=C(/C(=C\c1ccccc1OCc1ccccc1)S(=O)(=O)c1ccc(Br)cc1)c1ccc(Cl)cc1
